In ChEMBL document CHEMBL1148937, “Anti-inflammatory phloroglucinols and terpenoids from Garcinia subelliptica” (J Nat Prod, 2004):

Experiments:
N9 [1] = assay: Antiinflammatory activity against mouse N9 cells assessed as inhibition of LPS/IFN-gamma-induced nitrite accumulation after 24 hrs; conditions: N9, 24 h
Mast cell [2] = assay: Inhibition of compound 48/80-stimulated histamine release in rat mast cell; format: functional, cell-based
Mast cell [3] = assay: Inhibition of compound 48/80-stimulated beta-glucuronidase release in rat peritoneal mast cell; format: functional, cell-based
RAW264.7 [4] = assay: Antiinflammatory activity against mouse RAW264.7 cells assessed as inhibition of LPS-induced TNFalpha production at 30 uM; format: functional
Outline: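 TNF-α production in the culture medium of LPS-stimulated RAW 264.7 cells, with test agent at 30 µM. Expressed as % inhibition.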

Neutrophil = assay: Induction of fMLP/CB-stimulated superoxide anion generation in rat neutrophil; format: functional, cell-based
Outline: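 Rat neutrophils stimulated with fMLP (0.3 µM) plus cytochalasin B (5 µg/mL). Superoxide anion generation measured across a concentration range of test agent.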

RAW264.7 [5] = assay: Antiinflammatory activity against mouse RAW264.7 cells assessed as inhibition of LPS-induced nitrite accumulation after 24 hrs; format: functional, cell-based; conditions: RAW264.7, 24 h
Outline: (§1)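 RAW 264.7 macrophage-like cells stimulated with LPS (1 µg/mL) for 24 h. Nitrite accumulated in the medium was measured by Griess reaction as an index of NO production. IC50 in µM; % inhibition is reported when 50% inhibition was not reached at the top concentration. Means ± SEM, n = 3-5.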

Mast cell [6] = assay: Inhibition of compound 48/80-stimulated beta-glucuronidase release in rat mast cell at >30 uM; format: functional
Mast cell [7] = assay: Inhibition of compound 48/80-stimulated histamine release in rat mast cell at >30 uM; format: functional
RAW264.7 [8] = assay: Antiinflammatory activity against mouse RAW264.7 cells assessed as inhibition of LPS-induced nitrite accumulation at >30 uM after 24 hrs; format: functional
Outline: as §1

N9 [9] = assay: Antiinflammatory activity against mouse N9 cells assessed as inhibition of LPS/IFN-gamma-induced nitrite accumulation at >30 uM after 24 hrs; format: functional
Outline: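 N9 microglial cells stimulated with LPS (10 ng/mL) plus IFN-γ (10 U/mL) for 24 h. NO production measured as nitrite accumulation in the medium by Griess reaction. IC50 in µM; where 50% inhibition was not reached at the highest concentration, % inhibition is given. Means ± SEM, n = 3-5.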

Row | SMILES | IC50 (N9 [1]) [µM] | IC50 (Mast cell [2]) [µM] | IC50 (Mast cell [3]) [µM] | inhibition at 30 µM (RAW264.7 [4]) [%] | Activity (Neutrophil) | IC50 (RAW264.7 [5]) [µM] | inhibition (INH) (Mast cell [6]) [%] | inhibition (INH) (Mast cell [7]) [%] | inhibition (INH) (RAW264.7 [8]) [%] | inhibition (INH) (N9 [9]) [%]
1 | CC(C)=CC[C@H]1C[C@]2(C(=O)C(C)C)C(=O)[C@@](CC=C(C)C)(C(=O)C3=C2O[C@@H](C(C)(C)O)C3)C1(C)C [GARCINIELLIPTONE L] | 12.8 | > 30 | 22.9 | 32.1 | Dose-dependent effect | 22.7 | – | – | – | –
2 | COC(=O)[C@]1(CC=C(C)C)C[C@@H](CC=C(C)C)C(C)(C)[C@@H](C(=O)C(C)C)C1=O [GARCINIELLIPTONE O] | > 30 | > 30 | > 30 | – | – | > 30 | 43.9 | 32.8 | 22.1 | 34.6
3 | CC(C)=CC[C@H]1C[C@]2(C(=O)C(C)C)C(=O)[C@@](CC=C(C)C)(C(=O)C3=C2O[C@H](C(C)(C)O)C3)C1(C)C [GARCINIELLIPTONE M] | > 30 | 19 | 13.6 | 36.9 | Dose-dependent effect | 15.3 | – | – | – | –
4 | CC(C)=CC[C@H]1C[C@@H](CC=C(C)C)C(C)(C)[C@@H](C(=O)C(C)C)C1=O [GARCINIELLIPTONE N] | > 30 | > 30 | > 30 | – | – | > 30 | 30.2 | 13.7 | 5.7 | 34.5
5 | CCN(CC)CCCC(C)Nc1c2ccc(Cl)cc2nc2ccc(OC)cc12 (configuration not stated) [QUINACRINE] | – | 23.3 | 13.7 | – | – | – | – | – | – | –
6 | CC(=N)NCc1cccc(CN)c1 [1400W] | 6.3 | – | – | – | – | 2.9 | – | – | – | –
